In ChEMBL document CHEMBL3297741, “Cytotoxic cleistanthane and cassane diterpenoids from the entomogenous fungus Paraconiothyrium hawaiiense” (J Nat Prod, 2014):
Activity calls are given as the source filed them. The calls are words filed in the database; no cut-off is given here.

Tests used:
Assay type in all cases: functional, cell-based
HeLa [1] = assay: Cytotoxicity against human HeLa cells after 48 hrs by […]
Outline: (§1)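 MTS read-out. Cells were seeded at (2−5) × 10^3 per well, depending on growth rate, and attached overnight. Medium was then replaced with medium holding serial dilutions of compound from 100 mM DMSO stocks, with 0.1% DMSO vehicle and cisplatin control. Plates were incubated 48 h at 37 °C in humidified 5% CO2. MTS was added for 90 min at 37 °C in the dark, and absorbance read at 490 nm. Triplicate runs gave IC50.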

HCT-116 [2] = assay: Cytotoxicity against human HCT116 cells after 48 hrs by […]; conditions: HCT-116, 48 h; outline: as §1
A549 [3] = assay: Cytotoxicity against human A549 cells after 48 hrs by […]; conditions: A549, 48 h; outline: as §1
MCF7 [4] = assay: Cytotoxicity against human MCF7 cells after 48 hrs by […]; conditions: MCF7, 48 h; outline: as §1
[5] = Cytotoxicity against human T24 cells after 48 hrs by […]; conditions: T-24, 48 h; outline: as §1
A549 [6] = assay: Cytotoxicity against human A549 cells at 50 uM after 48 hrs by […]
Outline: (§2)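 Single concentration of 50 μM tested in the MTS proliferation assay. Cells were seeded at (2−5) × 10^3 per well and attached overnight. Compound was diluted in medium from 100 mM DMSO stock, alongside a 0.1% DMSO vehicle. Plates were incubated 48 h at 37 °C in humidified 5% CO2. MTS was added for 90 min at 37 °C, then absorbance read at 490 nm. Run in triplicate.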

T-24 = assay: Cytotoxicity against human T24 cells at 50 uM after 48 hrs by […]; outline: as §2
HCT-116 [7] = assay: Cytotoxicity against human HCT116 cells at 50 uM after 48 hrs by […]; outline: as §2
HeLa [8] = assay: Cytotoxicity against human HeLa cells at 50 uM after 48 hrs by […]; outline: as §2
MCF7 [9] = assay: Cytotoxicity against human MCF7 cells at 50 uM after 48 hrs by […] assay; outline: as §2

| SMILES | IC50 (HeLa [1]) [µM] | IC50 (HCT-116 [2]) [µM] | IC50 (A549 [3]) [µM] | IC50 (MCF7 [4]) [µM] | IC50 [5] [µM] | inhibition (A549 [6]) | inhibition (T-24) | inhibition (HCT-116 [7]) | inhibition (HeLa [8]) | inhibition (MCF7 [9]) |
| --- | --- | --- | --- | --- | --- | --- | --- | --- | --- | --- |
| C=C[C@@H]1C(=C)CC[C@H]2[C@H]1CC(=O)[C@@]1(O)[C@@]3(C)C(=O)O[C@H]3CC[C@]21C | 2.84 | 6.23 | 7.48 | 7.43 | 4.26 |  |  |  |  |  |
| C=C[C@@H]1C(=C)CC[C@H]2[C@H]1C[C@H]1OC(=O)[C@@]3(C)[C@H](O)CC[C@@]2(C)[C@@]13O | 50.3 |  |  |  |  |  |  |  |  |  |
| C=CC1=CC[C@H]2[C@@H](CC(=O)[C@@]3(O)[C@@]4(C)C(=O)O[C@H]4CC[C@]23C)[C@H]1C |  |  |  |  |  | inactive | inactive | inactive | inactive | inactive |
| C=C[C@@H]1C(=C)CC[C@H]2[C@H]1C[C@H]1OC(=O)[C@@]3(C)[C@H](OC(C)=O)CC[C@@]2(C)[C@@]13O | 43.7 | 37.3 | 43.6 | 23.4 | 20.7 |  |  |  |  |  |
